Data as given in ChEMBL document CHEMBL3751842, “Novel triazolothiadiazines act as potent anticancer agents in liver cancer cells through Akt and ASK-1 proteins” (Bioorg Med Chem, 2016).
pIC50: −log10 of the molar value.

Columns and labels:
[1] = Cytotoxicity against human SNU475 cells assessed as growth inhibition after 72 hrs by sulforhodamine B assay; assay type: functional, cell-based, SNU-475; settings: snu-475
In short: (§1)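 Cells were grown at 37°C, 5% CO2 in DMEM with 10% FBS. They were seeded at 1000–3000 cells/well, grown 24 h, then exposed to compound at 2.5–40 µM for 72 h. Cells were fixed in 10% TCA for 1 h at 4°C, stained with 0.4% SRB in 1% acetic acid for 10 min, and the dye solubilized in 10 mM Tris. Absorbance was read at 515 nm; runs were in triplicate; IC50 was calculated, with fits of R2 0.8–1 accepted.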

[2] = tested on: MCF7; test: Cytotoxicity against human MCF7 cells assessed as growth inhibition after 72 hrs by sulforhodamine B assay; assay type: functional, cell-based; settings: for IC50: mcf7; for pIC50: Homo sapiens, MCF7, 72 h, read-out: IC50; in short: as §1
[3] = Cytotoxicity against human Hep3B cells assessed as growth inhibition after 72 hrs by sulforhodamine B assay; assay type: functional, cell-based, Hep 3B2; settings: hep 3b2; in short: as §1
[4] = tested on: HepG2; test: Cytotoxicity against human HepG2 cells assessed as growth inhibition after 72 hrs by sulforhodamine B assay; assay type: functional, cell-based; settings: for IC50: hepg2; in short: as §1
[5] = Cytotoxicity against human FOCUS cells assessed as growth inhibition after 72 hrs by sulforhodamine B assay; assay type: functional, cell-based; settings: focus; in short: as §1
[6] = Cytotoxicity against human HCT116 cells assessed as growth inhibition after 72 hrs by sulforhodamine B assay; assay type: functional, cell-based, HCT-116; settings: for IC50: hct-116; for pIC50: Homo sapiens, HCT-116, 72 h, read-out: IC50; in short: as §1
[7] = Cytotoxicity against human HuH7 cells assessed as growth inhibition after 72 hrs by sulforhodamine B assay; assay type: functional, cell-based, Huh-7; settings: for IC50: huh-7; for pIC50: Homo sapiens, Huh-7, 72 h, read-out: IC50; in short: as §1
[8] = Cytotoxicity against human Mahlavu cells assessed as growth inhibition after 72 hrs by sulforhodamine B assay; assay type: functional, cell-based; settings: mahlavu; in short: as §1

SMILES	pIC50 [2]	pIC50 [6]	pIC50 [7]	other results
CC(C(=O)O)c1ccc(-c2ccccc2)c(F)c1 (centres undefined) [FLURBIPROFEN]				IC50 [1]: Not Active; IC50 [2]: Not Active; IC50 [3]: Not Active; IC50 [4]: Not Active; IC50 [5]: Not Active; IC50 [6]: Not Active; IC50 [7]: Not Active; IC50 [8]: Not Active
COc1ccc2cc(C(C)c3nnc4n3N=C(c3ccc(Cl)cc3)CS4)ccc2c1 (centres undefined)	5.00	5.06	5.25	
CC(c1ccc(-c2ccccc2)c(F)c1)c1nnc2n1N=C(c1ccccc1)CS2 (centres undefined)	5.13	5.01	5.17	
CC(C)Cc1ccc(C(C)c2nnc3n2N=C(c2ccc([N+](=O)[O-])cc2)CS3)cc1 (centres undefined)				IC50 [2]: Not Active; IC50 [6]: Not Active; IC50 [7]: Not Active
Cc1ccc(C2=Nn3c(nnc3C(C)c3ccc(-c4ccccc4)c(F)c3)SC2)cc1 (centres undefined)	5.30	5.32	5.14	
CC(c1ccc(-c2ccccc2)c(F)c1)c1nnc2n1N=C(c1ccc(C(F)(F)F)cc1)CS2 (centres undefined)	5.37	5.21	5.03	
COc1ccc2cc(C(C)c3nnc4n3N=C(c3ccc(F)cc3)CS4)ccc2c1 (centres undefined)	4.80	4.88	5.15	
CC(c1ccc(-c2ccccc2)c(F)c1)c1n[nH]c(=S)n1N (centres undefined)			4.37	IC50 [1]: Not Active; IC50 [2]: Not Active; IC50 [3]: Not Active; pIC50 ([4]; Homo sapiens, HepG2, 72 h, read-out: IC50): 4.67; IC50 [5]: Not Active; IC50 [6]: Not Active; IC50 [8]: Not Active
CC(C)Cc1ccc(C(C)C(=O)O)cc1 (centres undefined) [IBUPROFEN]			4.43	IC50 [1]: Not Active; IC50 [2]: Not Active; IC50 [3]: Not Active; IC50 [4]: Not Active; IC50 [5]: Not Active; IC50 [6]: Not Active; IC50 [8]: Not Active
COc1ccc2cc(C(C)c3nnc4n3N=C(c3ccc(Br)cc3)CS4)ccc2c1 (centres undefined)	4.94	4.93	5.03	
COc1ccc2cc(C(C)c3nnc4n3N=C(c3ccc([N+](=O)[O-])cc3)CS4)ccc2c1 (centres undefined)	4.73	4.82	4.83	
CC(C)Cc1ccc(C(C)c2nnc3n2N=C(c2ccc(C(F)(F)F)cc2)CS3)cc1 (centres undefined)	5.38	5.19	5.08	
COc1ccc2cc(C(C)c3nnc4n3N=C(c3ccc(OC(F)(F)F)cc3)CS4)ccc2c1 (centres undefined)	5.06	4.93	4.80	
CC(C)Cc1ccc(C(C)c2nnc3n2N=C(c2ccc(Cl)cc2)CS3)cc1 (centres undefined)	5.06	5.17	5.24	
COc1ccc2cc(C(C)c3nnc4n3N=C(c3ccc(C)cc3)CS4)ccc2c1 (centres undefined)	4.96	4.99	5.09	
COc1ccc2cc(C(C)c3nnc4n3N=C(c3ccc(Cl)cc3Cl)CS4)ccc2c1 (centres undefined)	4.84	4.85	4.97	
COc1ccc2cc(C(C)c3nnc4n3N=C(c3ccccc3)CS4)ccc2c1 (centres undefined)	4.93	5.05	5.24	
CC(c1ccc(-c2ccccc2)c(F)c1)c1nnc2n1N=C(c1ccc(OC(F)(F)F)cc1)CS2 (centres undefined)	5.32	5.27	5.08	
CC(C)Cc1ccc(C(C)c2nnc3n2N=C(c2ccc(F)cc2)CS3)cc1 (centres undefined)	5.05	4.91	5.11	
COc1ccc(C2=Nn3c(nnc3C(C)c3ccc4cc(OC)ccc4c3)SC2)cc1 (centres undefined)	5.18	5.19	5.07	
CC(C)Cc1ccc(C(C)c2nnc3n2N=C(c2ccccc2)CS3)cc1 (centres undefined)	5.01	5.12	5.21	
COc1ccc2cc(C(C)c3nnc4n3N=C(c3ccc(C(F)(F)F)cc3)CS4)ccc2c1 (centres undefined)	5.16	4.97	4.83	
CC(C)Cc1ccc(C(C)c2nnc3n2N=C(c2ccc(Cl)cc2Cl)CS3)cc1 (centres undefined)	4.93	4.95	5.12	
